Data on two compounds can be found in ChEMBL document CHEMBL4196141, “Improved Antibacterial Activity of the Marine Peptide N6 against Intracellular Salmonella Typhimurium by Conjugating with the Cell-Penetrating Peptide Tat11 via a Cleavable Linker” (J Med Chem, 2018).

Data set [1] has as its system Salmonella typhimurium. Put plainly: Bactericidal activity against 2 hrs-gentamicin pre-exposed Salmonella typhimurium ATCC 14028 assessed as reduction colony forming units at 50 uM incubated for 10 hrs relative to marine peptide N6. In kind it is functional, Salmonella enterica subsp. enterica serovar Typhimurium. Also noted: scale not given: the % may be the effect or the level left. The gist of the method:
(§1)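 Macrophage protection assay. RAW264.7 cells (5 × 10^4/well, 24 h) were infected with S. Typhimurium ATCC14028 at MOI 10 for 1 h in DMEM/10% FBS, exposed to 100 µg/mL gentamicin for 2 h at 37 °C, and PBS-washed. Peptides in DMEM/10% FBS were added for 10 h. Cells were lysed with 0.1% Triton X-100 and CFU plated; log10 CFU reduction versus untreated cells. Three replicates; two independent experiments; one-way ANOVA with Tukey.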

In data set [2] the test system is Salmonella typhimurium. The experiment in a line: Bactericidal activity against 2 hrs-gentamicin pre-exposed Salmonella typhimurium ATCC 14028 assessed as reduction colony forming units at 50 uM incubated for 10 hrs. It is filed as functional, Salmonella enterica subsp. enterica serovar Typhimurium. The gist of the method: as §1
The test system of data set [3] is Salmonella typhimurium. Put plainly: Antibacterial activity against Salmonella typhimurium ATCC 14028 infected in ICR mouse model of peritonitis assessed as reduction colony forming units in intracellular fluids at 1 umol/kg, ip dosed at 2 hrs post infection and measured after 10 hrs post dose. In kind it is functional, Salmonella enterica subsp. enterica serovar Typhimurium. The gist of the method:
(§2)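 Six-week-old female ICR mice (six per group) received ip S. Typhimurium ATCC14028 (5 × 10^5 CFU, 0.5 mL). Peptide was given ip 2 h post-infection and mice were killed 10 h after treatment. Peritoneum was lavaged with 5 mL ice-cold PBS and total CFU counted. For intracellular CFU, pelleted cells were treated with 100 µg/mL gentamicin for 1 h at 37 °C, washed, lysed and plated. PBS served as negative control, ciprofloxacin as positive.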

A short description of data set [4]: Drug localisation in cytosol of mouse RAW264.7 using FITC-labeled compound at 5 uM incubated for 2 hrs by confocal microscopy. It is filed as ADME, cell-based. The gist of the method:
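RAW264.7 cells were plated for 18 h at 37 °C, then given 5 µM FITC or FITC-labeled peptide for 2 h. Nuclei were stained with Hoechst 33342 and membranes with FM 4-64 (each 5 µg/mL) for 30 min at 37 °C. Cells were PBS-washed and imaged by confocal fluorescence microscopy.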

The subject of data set [5] is Salmonella typhimurium. The experiment in a line: Antibacterial activity against Salmonella typhimurium ATCC 14028 infected in ICR mouse model of peritonitis assessed as mouse survival at 1 umol/kg, ip dosed at 0.5 and 8 hrs post infection and measured daily for 7 days.
The subject of data set [6] is Salmonella typhimurium. The experiment in a line: Antibacterial activity against Salmonella typhimurium ATCC 14028 infected in ICR mouse model of peritonitis assessed as reduction colony forming units in total peritoneal fluids at 1 umol/kg, ip dosed at 2 hrs post infection and measured after 10 hrs post dose. It is filed as functional, Salmonella enterica subsp. enterica serovar Typhimurium. The gist of the method:
as §2

Data set [7] in a line: Drug internalization in mouse RAW264.7 using FITC-labeled compound at 2 uM incubated for 2 hrs at 4 degC by flow cytometry. Conditions: raw264.7, 2 h. It is filed as ADME, cell-based. In general terms: A flow cytometer gives signals particle by particle.
For data set [8], the system named is Salmonella typhimurium. Put plainly: Antibacterial activity against Salmonella typhimurium ATCC 14028 assessed as microbial inhibition zone pretreated for 1 hr at 4 to 100 degC by inhibition zone assay. The following applies: Salmonella enterica subsp. enterica serovar Typhimurium.
Data set [9] concerns Salmonella typhimurium. The experiment in a line: Antibacterial activity against Salmonella typhimurium ATCC 14028 infected in ICR mouse model of peritonitis assessed as mouse survival at 2 umol/kg, ip dosed at 0.5 and 8 hrs post infection and measured daily for 7 days.

SMILES strings stand for the structures. Calls of active or inactive are those of the source. No cut-off for these calls is given here. Positions of bridges follow the written chain, without caps; N, C: chain ends. Residues, ends and D or L forms follow the SMILES beside them.

As to `CC(C)[C@H](NC(=O)CCCCCN1C(=O)CC(SC[C@H](N)C(=O)N[C@@H](Cc2ccc(O)cc2)C(=O)NCC(=O)N[C@@H](CCCNC(=N)N)C(=O)N[C@@H](CCCCN)C(=O)N[C@@H](CCCCN)C(=O)N[C@@H](CCCNC(=N)N)C(=O)N[C@@H](CCCNC(=N)N)C(=O)N[C@@H](CCC(N)=O)C(=O)N[C@@H](CCCNC(=N)N)C(=O)N[C@@H](CCCNC(=N)N)C(=O)N[C@@H](CCCNC(=N)N)C(=O)O)C1=O)C(=O)N[C@@H](CCCNC(N)=O)C(=O)Nc1ccc(COC(=O)NCC(=O)N[C@@H](Cc2ccccc2)C(=O)N[C@@H](C)C(=O)N[C@@H](Cc2c[nH]c3ccccc23)C(=O)N[C@@H](CC(N)=O)C(=O)N[C@H](C(=O)N[C@H]2CSSC[C@@H](C(=O)N[C@@H](Cc3cnc[nH]3)C(=O)N[C@@H](CCCNC(=N)N)C(=O)N[C@@H](CCCNC(=N)N)C(=O)N[C@@H](C)C(=O)N[C@@H](CC(N)=O)C(=O)O)NC(=O)[C@H](C(C)C)NC(=O)[C@H](CCCNC(=N)N)NC(=O)[C@H](C(C)C)NC(=O)CNC(=O)[C@H](CC(N)=O)NC(=O)[C@H](CCCNC(=N)N)NC(=O)[C@H](Cc3ccc(O)cc3)NC(=O)[C@H](C(C)C)NC2=O)C(C)C)cc1` (stereo partly specified), the Activity with Salmonella typhimurium [1] is given as 76.2%; in the data set with Salmonella typhimurium [2], 2.06 log10CFU; in the data set with Salmonella typhimurium [3] it was 1.39 log10CFU; with Salmonella typhimurium [5], 66.7%; with Salmonella typhimurium [6], 1.87 log10CFU. Besides, the Drug uptake entry is “Active” in data set [4] and “Not Active” in [7].

As to `CC(C)[C@@H]1NC(=O)CNC(=O)[C@H](CC(N)=O)NC(=O)[C@H](CCCNC(=N)N)NC(=O)[C@H](Cc2ccc(O)cc2)NC(=O)[C@H](C(C)C)NC(=O)[C@@H](NC(=O)[C@@H](NC(=O)[C@H](CC(N)=O)NC(=O)[C@H](Cc2c[nH]c3ccccc23)NC(=O)[C@H](C)NC(=O)[C@H](Cc2ccccc2)NC(=O)CN)C(C)C)CSSC[C@@H](C(=O)N[C@@H](Cc2cnc[nH]2)C(=O)N[C@@H](CCCNC(=N)N)C(=O)N[C@@H](CCCNC(=N)N)C(=O)N[C@@H](C)C(=O)N[C@@H](CC(N)=O)C(N)=O)NC(=O)[C@H](C(C)C)NC(=O)[C@H](CCCNC(=N)N)NC1=O` (H-GFAWNVCVYRNGVRVCHRRAN-NH2; disulfide 7-16), the Activity in the data set on Salmonella typhimurium [1] is recorded as 97.6%; with Salmonella typhimurium [2] it was 3.13 log10CFU; with Salmonella typhimurium [3], 2.22 log10CFU; in the data set with Salmonella typhimurium [5] it was 66.7%; in the data set with Salmonella typhimurium [6], 3.04 log10CFU; in the data set with Salmonella typhimurium [9], 100%. For the same compound, the values for the Drug uptake entry in data set [4] and in data set [7] were “Active” and “Not Active”, respectively. The outcome in the data set on Salmonella typhimurium [8] was Active.
